Laboratory results taken from ChEMBL document CHEMBL3526073, “Hydralazine as a selective probe inactivator of aldehyde oxidase in human hepatocytes: estimation of the contribution of aldehyde oxidase to metabolic clearance” (Drug Metab Dispos, 2012).

How the values were obtained:
[1] = Drug level in cryopreserved human hepatocytes assessed as CYP450-mediated metabolite formation treated with 20 uM of zaleplon after 30 mins by LC-MS/MS analysis; type: ADME, cell-based, Hepatocyte; settings: 0.5 h
How it was run: (§1)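 Pooled cryopreserved human hepatocytes (five-donor pool, viability >80%) in Williams E medium, preincubated 30 min at 37°C under O2/CO2 (95/5). Zaleplon 20 μM final, with hydralazine 0–200 μM or 1-aminobenzotriazole 0–1.5 mM co-added, incubated 30 min. Reaction stopped with cold acetonitrile containing internal standard. Oxozaleplon (AO product) and desethylzaleplon (CYP product) measured by LC-MS/MS and expressed as percent of control.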

Aldehyde oxidase [2] = molecular target: T1, Aldehyde oxidase (Homo sapiens, UniProt Q06278); settings: hepatocytes, 2 h, 10 µM
T1 sequence (Q06278 whole entry): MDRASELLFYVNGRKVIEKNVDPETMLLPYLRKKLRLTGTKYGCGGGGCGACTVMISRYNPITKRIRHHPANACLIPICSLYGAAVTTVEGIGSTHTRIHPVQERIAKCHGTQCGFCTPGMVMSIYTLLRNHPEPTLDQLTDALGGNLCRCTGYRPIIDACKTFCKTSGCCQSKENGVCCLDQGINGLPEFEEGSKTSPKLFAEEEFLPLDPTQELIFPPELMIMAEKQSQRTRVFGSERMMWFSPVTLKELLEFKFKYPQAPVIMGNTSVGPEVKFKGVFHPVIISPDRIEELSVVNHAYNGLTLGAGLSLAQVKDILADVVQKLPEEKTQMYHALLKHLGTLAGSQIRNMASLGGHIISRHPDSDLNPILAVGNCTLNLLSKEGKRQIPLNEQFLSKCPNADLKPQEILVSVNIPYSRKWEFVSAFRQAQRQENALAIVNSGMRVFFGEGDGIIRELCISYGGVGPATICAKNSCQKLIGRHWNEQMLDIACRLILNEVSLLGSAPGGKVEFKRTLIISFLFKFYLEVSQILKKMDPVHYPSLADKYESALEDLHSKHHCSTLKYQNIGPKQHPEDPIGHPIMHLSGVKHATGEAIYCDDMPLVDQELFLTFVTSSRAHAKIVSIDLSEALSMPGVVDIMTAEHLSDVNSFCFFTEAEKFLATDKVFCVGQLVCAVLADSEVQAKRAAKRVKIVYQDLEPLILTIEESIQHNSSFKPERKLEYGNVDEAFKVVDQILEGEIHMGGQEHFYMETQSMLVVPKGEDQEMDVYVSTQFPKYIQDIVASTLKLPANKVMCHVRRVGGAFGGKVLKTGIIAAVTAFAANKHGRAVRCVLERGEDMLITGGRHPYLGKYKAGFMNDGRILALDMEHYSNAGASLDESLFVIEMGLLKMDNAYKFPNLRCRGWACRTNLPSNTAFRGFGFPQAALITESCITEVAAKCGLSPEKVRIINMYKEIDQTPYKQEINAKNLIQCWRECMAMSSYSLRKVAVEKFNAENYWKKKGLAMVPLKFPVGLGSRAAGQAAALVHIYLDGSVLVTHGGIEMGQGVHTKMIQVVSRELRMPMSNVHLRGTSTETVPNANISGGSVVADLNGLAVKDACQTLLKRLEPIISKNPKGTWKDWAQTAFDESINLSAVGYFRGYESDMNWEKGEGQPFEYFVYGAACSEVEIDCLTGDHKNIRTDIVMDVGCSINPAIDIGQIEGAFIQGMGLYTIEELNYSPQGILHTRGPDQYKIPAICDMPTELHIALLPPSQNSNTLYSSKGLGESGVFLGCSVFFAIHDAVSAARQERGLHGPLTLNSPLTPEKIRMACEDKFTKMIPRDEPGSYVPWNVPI

Aldehyde oxidase [3] = molecular target: T1, Aldehyde oxidase; experiment: Drug metabolism in cryopreserved human hepatocytes assessed as aldehyde oxidase-mediated formation of oxozaleplon at 50 uM after 30 mins by LC-MS/MS analysis; type: ADME, cell-based, Hepatocyte; settings: 0.5 h
[4] = Drug metabolism in cryopreserved human hepatocytes assessed as CYP450-mediated formation of desethylzaleplon at 50 uM after 30 mins by LC-MS/MS analysis; type: ADME, cell-based, Hepatocyte; settings: 0.5 h
Aldehyde oxidase [5] = molecular target: T1, Aldehyde oxidase; settings: hepatocytes, 2 h, 10 µM; remark: listed apart in the source
CYP2D6 [6] = molecular target: T2, CYP2D6 (Homo sapiens, UniProt P10635); experiment: Inhibition of CYP2D6 in human liver microsomes assessed as residual activity using dextromethorphan as substrate at 50 uM relative to control; settings: probe dextromethorphan
CYP2C9 [7] = molecular target: T3, CYP2C9 (Homo sapiens, UniProt P11712); experiment: Inhibition of CYP2C9 in human liver microsomes assessed as residual activity using diclofenac as substrate at 50 uM relative to control; settings: probe diclofenac
CYP2C8 [8] = molecular target: T4, CYP2C8 (Homo sapiens, UniProt P10632); experiment: Inhibition of CYP2C8 in human liver microsomes assessed as residual activity using paclitaxel as substrate at 50 uM relative to control; settings: probe paclitaxel
T4 sequence (P10632 whole entry): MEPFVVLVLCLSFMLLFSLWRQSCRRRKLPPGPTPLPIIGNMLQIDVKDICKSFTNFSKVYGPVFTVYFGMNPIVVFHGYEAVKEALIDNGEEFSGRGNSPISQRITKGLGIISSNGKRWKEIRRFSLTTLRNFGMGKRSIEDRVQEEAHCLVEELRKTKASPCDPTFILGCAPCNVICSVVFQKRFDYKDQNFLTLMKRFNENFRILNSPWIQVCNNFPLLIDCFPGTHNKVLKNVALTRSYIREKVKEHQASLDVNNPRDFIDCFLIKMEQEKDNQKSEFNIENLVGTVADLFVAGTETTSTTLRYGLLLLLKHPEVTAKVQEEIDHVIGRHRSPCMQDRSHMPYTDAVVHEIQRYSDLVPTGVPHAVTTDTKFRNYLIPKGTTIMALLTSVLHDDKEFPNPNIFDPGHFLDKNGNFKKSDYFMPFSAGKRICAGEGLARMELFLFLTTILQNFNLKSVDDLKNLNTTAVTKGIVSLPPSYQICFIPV

CYP2C19 [9] = molecular target: T5, CYP2C19 (Homo sapiens, UniProt P33261); experiment: Inhibition of CYP2C19 in human liver microsomes assessed as residual activity using S-mephenytoin as substrate at 50 uM relative to control; settings: probe S-mephenytoin
CYP2C8 [10] = molecular target: T4, CYP2C8; experiment: in vitro; settings: liver microsomes, probe paclitaxel
CYP3A [11] = molecular target: T6, CYP3A (Homo sapiens, UniProt P08684+P20815+P24462+Q9HB55); experiment: in vitro; settings: liver microsomes, probe midazolam
CYP1A2 [12] = molecular target: T7, CYP1A2 (Homo sapiens, UniProt P05177); experiment: in vitro; settings: liver microsomes, probe phenacetin
T7 sequence (P05177 whole entry): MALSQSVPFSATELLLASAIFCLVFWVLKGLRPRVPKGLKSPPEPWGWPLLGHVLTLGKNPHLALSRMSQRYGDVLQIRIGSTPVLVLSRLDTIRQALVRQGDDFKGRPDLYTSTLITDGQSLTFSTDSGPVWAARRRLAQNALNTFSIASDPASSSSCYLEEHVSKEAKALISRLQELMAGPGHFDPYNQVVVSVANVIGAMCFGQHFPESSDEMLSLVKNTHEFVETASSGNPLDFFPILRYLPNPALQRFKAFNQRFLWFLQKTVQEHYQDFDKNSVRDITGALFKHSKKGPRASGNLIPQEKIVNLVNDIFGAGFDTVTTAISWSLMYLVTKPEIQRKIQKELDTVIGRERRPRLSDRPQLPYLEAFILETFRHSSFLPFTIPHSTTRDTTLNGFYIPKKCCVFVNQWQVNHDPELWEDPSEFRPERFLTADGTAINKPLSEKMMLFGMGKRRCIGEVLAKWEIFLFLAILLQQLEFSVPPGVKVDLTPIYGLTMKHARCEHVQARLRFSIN

CYP3A [13] = molecular target: T6, CYP3A; experiment: Inhibition of CYP3A in human liver microsomes assessed as residual activity using midazolam as substrate at 50 uM relative to control; settings: probe midazolam
CYP2C9 [14] = molecular target: T3, CYP2C9; experiment: in vitro; settings: liver microsomes, probe diclofenac
CYP2D6 [15] = molecular target: T2, CYP2D6; experiment: in vitro; settings: liver microsomes, probe dextromethorphan
CYP2C19 [16] = molecular target: T5, CYP2C19; experiment: in vitro; settings: liver microsomes, probe S-mephenytoin
CYP1A2 [17] = molecular target: T7, CYP1A2; experiment: Inhibition of CYP1A2 in human liver microsomes assessed as residual activity using phenacetin as substrate at 50 uM relative to control; settings: probe phenacetin
Aldehyde oxidase [18] = molecular target: T1, Aldehyde oxidase; experiment: Inhibition of aldehyde oxidase in human liver cytosol assessed as production of oxozoniporide
Aldehyde oxidase [19] = molecular target: T1, Aldehyde oxidase; experiment: Drug metabolism in cryopreserved human hepatocytes assessed as aldehyde oxidase-mediated formation of oxozaleplon at 20 uM after 30 mins by LC-MS/MS analysis in presence of 1.5 mM of 1-aminobenzotriazole; type: ADME, cell-based, Hepatocyte; settings: 0.5 h; how it was run: as §1
Aldehyde oxidase [20] = molecular target: T1, Aldehyde oxidase; experiment: Drug metabolism in cryopreserved human hepatocytes assessed as aldehyde oxidase-mediated formation of oxozaleplon at 20 uM after 30 mins by LC-MS/MS analysis; type: ADME, cell-based, Hepatocyte; settings: 0.5 h; how it was run: as §1
[21] = Drug metabolism in cryopreserved human hepatocytes assessed as CYP450-mediated formation of desethylzaleplon at 20 uM after 30 mins by LC-MS/MS analysis in presence of 50 uM hydralazine; type: ADME, cell-based, Hepatocyte; settings: 0.5 h; how it was run: as §1
[22] = Drug metabolism in cryopreserved human hepatocytes assessed as CYP450-mediated formation of desethylzaleplon at 20 uM after 30 mins by LC-MS/MS analysis; type: ADME, cell-based, Hepatocyte; settings: 0.5 h; how it was run: as §1
[23] = Drug metabolism in cryopreserved human hepatocytes assessed as CYP450-mediated formation of desethylzaleplon at 20 uM after 30 mins by LC-MS/MS analysis in presence of 25 uM of hydralazine; type: ADME, cell-based, Hepatocyte; settings: 0.5 h; how it was run: as §1

T5 sequence (P33261 whole entry): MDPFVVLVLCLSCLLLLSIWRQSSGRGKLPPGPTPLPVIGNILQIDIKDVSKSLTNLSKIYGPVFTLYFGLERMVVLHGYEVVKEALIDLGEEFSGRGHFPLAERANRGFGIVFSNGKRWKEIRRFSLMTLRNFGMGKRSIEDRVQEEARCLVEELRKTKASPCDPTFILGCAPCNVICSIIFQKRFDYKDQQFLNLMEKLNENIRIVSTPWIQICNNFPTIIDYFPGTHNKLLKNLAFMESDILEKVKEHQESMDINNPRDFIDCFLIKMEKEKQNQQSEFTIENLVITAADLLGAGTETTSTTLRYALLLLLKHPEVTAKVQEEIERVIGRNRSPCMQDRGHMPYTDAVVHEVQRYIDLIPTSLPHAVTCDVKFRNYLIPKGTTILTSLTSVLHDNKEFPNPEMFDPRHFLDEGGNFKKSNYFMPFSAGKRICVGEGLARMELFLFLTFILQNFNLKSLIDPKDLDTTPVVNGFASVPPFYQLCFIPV
T3 sequence (P11712 whole entry): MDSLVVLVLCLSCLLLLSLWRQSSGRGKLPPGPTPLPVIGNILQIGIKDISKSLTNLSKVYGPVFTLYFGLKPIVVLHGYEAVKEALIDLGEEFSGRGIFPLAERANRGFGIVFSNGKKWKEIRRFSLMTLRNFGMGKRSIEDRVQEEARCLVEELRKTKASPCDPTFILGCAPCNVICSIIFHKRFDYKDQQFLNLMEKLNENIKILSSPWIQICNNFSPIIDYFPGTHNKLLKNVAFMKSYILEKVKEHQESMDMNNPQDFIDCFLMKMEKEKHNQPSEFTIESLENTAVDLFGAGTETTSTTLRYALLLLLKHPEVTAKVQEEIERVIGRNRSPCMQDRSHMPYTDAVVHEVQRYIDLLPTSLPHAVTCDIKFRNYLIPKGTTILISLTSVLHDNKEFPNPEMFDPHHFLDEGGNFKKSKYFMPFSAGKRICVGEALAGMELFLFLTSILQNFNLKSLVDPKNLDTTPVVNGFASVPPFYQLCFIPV
T2 sequence (P10635 whole entry): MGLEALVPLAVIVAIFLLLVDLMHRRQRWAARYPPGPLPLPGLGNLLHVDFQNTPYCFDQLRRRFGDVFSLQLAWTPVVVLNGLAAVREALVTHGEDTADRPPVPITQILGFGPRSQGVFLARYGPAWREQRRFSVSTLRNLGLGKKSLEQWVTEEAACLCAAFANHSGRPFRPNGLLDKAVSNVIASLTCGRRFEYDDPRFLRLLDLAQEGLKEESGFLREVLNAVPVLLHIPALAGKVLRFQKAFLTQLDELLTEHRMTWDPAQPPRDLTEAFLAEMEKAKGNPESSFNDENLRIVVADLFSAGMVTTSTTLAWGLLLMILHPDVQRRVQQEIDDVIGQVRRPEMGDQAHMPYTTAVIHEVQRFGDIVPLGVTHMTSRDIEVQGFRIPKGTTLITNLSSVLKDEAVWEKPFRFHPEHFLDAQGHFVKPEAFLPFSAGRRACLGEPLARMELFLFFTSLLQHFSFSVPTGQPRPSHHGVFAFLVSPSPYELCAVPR

## CC(=O)Nc1cccc(-c2ccnc3c(C#N)cnn23)c1
[1]
  Drug metabolism: metabolite_detected

## CC[C@H]1OC(=O)[C@H](C)C(=O)[C@H](C)[C@@H](O[C@@H]2O[C@H](C)C[C@H](N(C)C)[C@H]2O)[C@](C)(OC)C[C@@H](C)C(=O)[C@H](C)[C@H]2N(C3CN([C@H](C)c4ccnc5ncccc45)C3)C(=O)O[C@]12C
Aldehyde oxidase [2]
  Fm: 0.61

## CCN(C(C)=O)c1cccc(-c2cc(=O)[nH]c3c(C#N)cnn23)c1
Aldehyde oxidase [3]
  Drug metabolism: metabolite_not_detected
[4]
  Drug metabolism: metabolite_not_detected

## CN(C)CCNC(=O)c1cccc2cc3ccccc3nc12
Aldehyde oxidase [5]
  Fm: 0.53
Aldehyde oxidase [2]
  Fm: 0.76

## Nc1nc(OCc2ccccc2)c2[nH]cnc2n1 [6-O-BENZYLGUANINE]
Aldehyde oxidase [2]
  Fm: 0.83

## CCNC(=O)OC1CCN(c2nncc3cc(OC)c(OC)cc23)CC1 [CARBAZERAN]
Aldehyde oxidase [5]
  Fm: 0.49
Aldehyde oxidase [2]
  Fm: 0.55

## COc1ccc2c(c1)[C@]13CCCC[C@@H]1[C@H](C2)N(C)CC3 [DEXTROMETHORPHAN]
Aldehyde oxidase [2]
  Fm: 0.39

## NNc1nncc2ccccc12 [HYDRALAZINE]
CYP2D6 [6]
  activity at 50 µM: 77%
CYP2C9 [7]
  activity at 50 µM: 95%
CYP2C8 [8]
  activity at 50 µM: 95%
CYP2C19 [9]
  activity at 50 µM: 90%
CYP2C8 [10]
  activity at 25 µM: 108%
CYP3A [11]
  activity at 25 µM: 98%
CYP1A2 [12]
  activity at 25 µM: 100%
CYP3A [13]
  activity at 50 µM: 76%
CYP2C9 [14]
  activity at 25 µM: 105%
CYP2D6 [15]
  activity at 25 µM: 92%
CYP2C19 [16]
  activity at 25 µM: 103%
CYP1A2 [17]
  activity at 50 µM: 89%

## Cc1ncc2n1-c1ccc(Cl)cc1C(c1ccccc1F)=NC2 [MIDAZOLAM]
Aldehyde oxidase [5]
  Fm: 0.08
Aldehyde oxidase [2]
  Fm: 0.05

## CCN(C(C)=O)c1cccc(-c2ccnc3c(C#N)cnn23)c1 [ZALEPLON]
Aldehyde oxidase [18]
  Ki: 83 µM
Aldehyde oxidase [18]; human, liver cytosol
  kinact: 0.00105 s⁻¹
Aldehyde oxidase [19]
  Drug metabolism: metabolite_detected
Aldehyde oxidase [20]
  Drug metabolism: metabolite_detected
Aldehyde oxidase [5]
  Fm: 0.7
Aldehyde oxidase [2]
  Fm: 0.56
[21]
  Drug metabolism: metabolite_not_detected
[22]
  Drug metabolism: metabolite_detected
[23]
  Drug metabolism: metabolite_detected

## N=C(N)NC(=O)c1cnn(-c2cccc3ncccc23)c1C1CC1 [ZONIPORIDE]
Aldehyde oxidase [5]
  Fm: 0.64
Aldehyde oxidase [2]
  Fm: 0.55
